The list is not random: actives were taken first. Their share in the collection is about 1.4%.
STK33 kinase inh – blocks human STK33 kinase activity | Q9BYT3 | purified STK33, MBP phosphorylation, ADP-Glo luminescence | inhibition, % at 10 µM | 320,000 compounds, 0.073% hits | AID 2661;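 active means inhibition at or above 25%, using the most active replicate where run in duplicate; inactive means inhibition below 25%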
GSIS activator – primary screen for activators of insulin secretion dependent on glucose, INS-1E cells, GLuc reporter luminescence; AID 743287; 370,000 compounds, 0.61% hits; activation, % at 16.6 µM; INS-1E GLuc reporter insulin secretion, 2-3 h;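 active means lowest replicate activation of at least 40%, so every replicate reaches that level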
Env fusion inh – blocks HIV Env-driven cell-cell fusion. HeLa-JRFL Env/CEM21 cell fusion, luciferase. inhibition, % at 12.3 µM. 360,000 compounds, 1.1% hits;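 active means mean replicate inhibition score of at least 50 and every replicate individually at or above 50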
GSK3A inh – human GSK-3 alpha kinase inhibition; inhibition, % at 10 µM; ADP-Glo luminescence, 60 min; 320,000 compounds, 0.1% hits;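 active means more than half of replicates show inhibition above 20%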;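 further: GST-tagged GSK-3 alpha with peptide substrate and 25 µM ATP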
GSK3B inh – inhibitors of human GSK3beta kinase. P49841. GST-GSK3beta kinase, ADP-Glo luminescence, 60 min; hits give low values. activity score (negative = inhibition), % at 10 µM. 300,000 compounds, 0.038% hits;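 active means more than half of replicate wells score below -50%, meaning over 50% inhibition versus plate controls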
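Assay system: GST-tagged human GSK3beta kinase, cell-free; Input: 1.6 ng GSK3beta; Medium: Tris/MgCl2 kinase buffer; Timing: 60 min enzyme reaction, room temperature; Signal: ADP-Glo luminescence quantifying ADP generated by kinase; Evaluation: score relative to plate controls; Benchmarks: DMSO neutral wells and GW8510 at 20 µM as positive.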
CDK5 inh – inhibitors of human CDK5/p35 kinase | 330,000 compounds, 0.01% hits | Q00535+Q15078 | Recombinant CDK5/p35, ADP-Glo luminescence, 60 min | AID 488839 | inhibition, % at 10 µM;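 active means highest replicate inhibition of at least 50% and at least 75% of replicates reaching 50%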
Target sequence (Q00535 whole entry, looked up): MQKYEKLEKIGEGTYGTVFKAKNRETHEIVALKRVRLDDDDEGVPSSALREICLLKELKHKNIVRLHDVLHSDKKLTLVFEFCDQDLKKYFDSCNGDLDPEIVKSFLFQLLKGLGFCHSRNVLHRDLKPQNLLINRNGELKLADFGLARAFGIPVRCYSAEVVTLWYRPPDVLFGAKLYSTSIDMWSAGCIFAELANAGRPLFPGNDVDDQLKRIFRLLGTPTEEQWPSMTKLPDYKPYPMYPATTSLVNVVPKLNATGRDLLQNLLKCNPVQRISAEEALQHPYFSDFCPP
Target sequence (Q15078 whole entry, looked up): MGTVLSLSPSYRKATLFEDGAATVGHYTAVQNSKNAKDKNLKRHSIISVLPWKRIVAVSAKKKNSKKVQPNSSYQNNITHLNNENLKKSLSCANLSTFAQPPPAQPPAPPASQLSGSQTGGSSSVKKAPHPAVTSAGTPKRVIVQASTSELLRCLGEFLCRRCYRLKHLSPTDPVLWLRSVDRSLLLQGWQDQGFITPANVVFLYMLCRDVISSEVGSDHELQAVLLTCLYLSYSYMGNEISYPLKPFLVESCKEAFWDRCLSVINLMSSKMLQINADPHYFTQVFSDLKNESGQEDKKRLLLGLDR
Numbers stand for hits; 0 = inactive; - = no result shown; [ ] = remark or other dose.

SMILES | STK33 kinase inh | GSIS activator | Env fusion inh | GSK3A inh | GSK3B inh | CDK5 inh
Oc1ccc(/C=N/Nc2ccnc3cc(Cl)ccc23)cc1O | 67 | 0 | 0 | 0 | 0 | 0
O=C(N[C@@H]1CC[C@@H](CCn2cc(C3(O)CCCC3)nn2)O[C@@H]1CO)C1CCCCC1 | - | 0 | 0 | - | - | -
Cc1sc2nc(C3CC3)nc(SCC(=O)N3CCCc4ccccc43)c2c1C | 0 | 0 | 0 | 0 | 0 | -
COC(=O)C1=C(C)N(C)C(=NCc2ccc(OC)cc2)NC1c1ccc(C(F)(F)F)cc1 (configuration not stated) | - | - | 55.2 | - | - | -
COc1ccccc1CCNC(=O)CCSc1nc(-c2ccco2)cc(C(F)(F)F)n1 | 0 | - | - | 0 | 0 | 0
COc1ccc2c3c(n(C)c2c1)[C@H](CO)N(Cc1nccs1)CC31CN(C)C1 | - | 0 | - | - | - | -
COCc1cc(C)nc(OCC(=O)N/N=C/c2ccc(-c3cccc([N+](=O)[O-])c3)o2)c1C#N | 0 | - | 0 | 0 | 0 | -
COC(=O)c1cccc(N/C=C(\[N+](=O)[O-])S(=O)(=O)c2ccccc2)c1 | 0 | 51 | 0 | 0 | 0 | 0
CCCC#Cc1ccc2c(c1)O[C@H](CN(C)S(=O)(=O)c1cccc(OC)c1)[C@@H](C)CN([C@@H](C)CO)S2(=O)=O | - | 0 | 0 | - | - | -
COc1cccc(CN(C(=O)Cc2c[nH]c3ccccc23)C(C(=O)NC2CCCCC2)c2cccs2)c1 (configuration not stated) | 0 | - | 91 | 0 | 0 | 0
C[C@H](CO)N1C[C@H](C)[C@H](CN(C)S(=O)(=O)c2ccccc2)Oc2ccc(NC(=O)Nc3cccc4ccccc34)cc2CC1=O | - | 0 | 85[16.7 µM] | - | - | -
COC1(OC)N=C(N)C2(C#N)C(c3ccc4c(c3)OCO4)C12C#N (configuration not stated) | 31 | - | - | 85 | 0 | 0
Cc1cccc(COC[C@H](Cc2ccccc2)N2CCN(C(=O)c3cccc(Cl)c3)CCC2=O)c1 | - | 0 | 75 | - | - | -
CCOc1ccc(C(=O)NCC(=O)OCCN2C(=O)c3ccccc3C2=O)cc1OCC | 0 | 57 | - | 0 | - | 0
CCCCOCCCNC(=O)C[C@@H]1C[C@@]2(C(=O)OCC)CCC=C2N(Cc2ccc3c(c2)OCO3)C1=O | - | 0 | 0 | - | - | -
CCCCNC(=O)C1c2ccccc2OCC(=O)N1CCCN1CCOCC1 (configuration not stated) | - | 0 | 0 | - | - | -
Cc1cccc(Nc2nc(N)c(C#N)c(CC#N)c2C#N)c1 | 0 | 84.0 | 0 | 0 | 0 | 0
COc1ccc(/C=N/Nc2cc(C)nc3ccccc23)cc1 | 0 | 0 | 0 | 0 | 0 | 0
CN=c1scc(-c2ccccc2F)n1/N=C/c1ccc(O)c(O)c1O | - | 0 | 0 | - | 0 | 0
CO[C@H]1CN(C)C(=O)c2ccc(NC(=O)Nc3ccccc3)cc2OC[C@H](C)N(C(=O)Nc2c(C)noc2C)C[C@@H]1C | - | 0 | - | - | - | -
C=CCNC(=S)NNC(=O)c1ccc(OCCC)cc1 | 0 | - | - | 0 | 0 | 0
O=[N+]([O-])c1ccccc1S(=O)(=O)Nc1cccc(-c2ccc3nncn3n2)c1 | 0 | 89 | 0 | 0 | 0 | 0
CCOc1ccccc1NC(=O)CN(C)S(=O)(=O)c1cnc[nH]1 | 0 | 0 | 0 | 0 | 0 | 0
CC(C)NC(=O)N[C@@H]1C=C[C@H](CC(=O)N2CCCCC2)O[C@H]1CO | - | 0 | 0 | - | - | -
COC(=O)c1c(NC(=O)Cc2ccccc2)sc2c1CC(C)(C)NC2(C)C | 0 | 0 | 0 | 0 | 0 | 0
SMILES | STK33 kinase inh | GSIS activator | Env fusion inh | GSK3A inh | GSK3B inh | CDK5 inh
O=c1c2ccccc2oc2cc(NCCCN3CCOCC3)ccc12 | 0 | 0 | 0 | 0 | 0 | 0
CCC(=O)N1CC2(CN(C(=O)c3cccnc3)C2)c2c([nH]c3cc(OC)ccc23)[C@H]1CO | - | 0 | - | - | - | -
C#CCOC(=O)Nc1cccn(Cc2c(Cl)cccc2Cl)c1=O | 0 | - | 0 | 0 | 0 | 0
C[C@@H]1CN([C@H](C)CO)S(=O)(=O)c2ccc(C#Cc3ccncc3)cc2O[C@H]1CN(C)C(=O)C1CC1 | - | 0 | 0 | - | - | -
COc1cccc(S(=O)(=O)N(C)C[C@@H]2Oc3cc(C#CCC(C)C)ccc3S(=O)(=O)N([C@H](C)CO)C[C@H]2C)c1 | - | 0 | 71.0[16.7 µM] | - | - | -
CCc1nc(N2CCCCC2)c2oc3ccccc3c2n1 | 0 | - | 69 | 0 | 0 | 0
CCOC(=O)c1c(-n2cnnn2)sc2c1CCCC2 | 0 | 60.2 | 0 | 0 | 0 | 0
Cc1ccc(OCC(=O)c2cc(C)n(-c3ccccc3)c2C)c([N+](=O)[O-])n1 | 0 | 0 | 67 | 0 | 0 | 0
C[C@H]1CCCCO[C@H](CN(C)C(=O)NC2CCCCC2)[C@@H](C)CN([C@@H](C)CO)C(=O)c2cc(NC(=O)Nc3ccccc3)ccc2O1 | - | 0 | 56.1[16.7 µM] | - | - | -
C[C@H]1CN([C@@H](C)CO)C(=O)Cc2cc(NC(=O)Nc3ccc(F)cc3)ccc2O[C@H]1CN(C)S(=O)(=O)c1cccs1 | - | 0 | 0 | - | - | -
CCN1C(=O)S/C(=C/c2ccc(Sc3nc4ccccc4[nH]3)o2)C1=O | 0 | 0 | 62 | 0 | 0 | 0
Cc1csc(-c2nc3ccccc3n2C(C(=O)NC(C)(C)C)c2ccccc2)c1 (configuration not stated) | - | 0 | 57 | - | - | -
Oc1ccccc1N=Cc1c(O)ccc2ccccc12 | - | 0 | 0 | - | 0 | 0
CCCCOCC1CN(CCCC)S(=O)(=O)c2c(Oc3ccc(C(C)C)cc3)cccc2O1 (configuration not stated) | - | 0 | 0 | - | - | -
CC(C)(C)S(=O)(=O)/C(C#N)=N/Nc1ccc(Cl)cc1 | 0 | 0 | 58 | 0 | 0 | 0
CC(C)NC(=O)C1(C)CCN1Cc1ccc(-c2ccccc2)cc1 (configuration not stated) | - | 0 | 56.6 | - | - | -
CCCn1c(O)c(N=NC(=O)c2cccnc2)c2cc(Br)ccc21 | 0 | 40.9 | 0 | 0 | 0 | 0
CCOC(=O)C1=CC[C@@H](c2cccc(Br)c2)N(S(=O)(=O)c2ccc(F)cc2)[C@H]1c1cccc(Cl)c1 | - | 0 | 60 | - | - | -
COc1ccccc1-c1nnc(SCC(=O)Nc2c(Cl)cccc2Cl)o1 | 0 | - | 0 | 0 | 0 | 0
CN1C(=O)c2cc(NS(=O)(=O)c3ccc(F)cc3)ccc2OC[C@H]2O[C@@H](CC(=O)O)CC[C@@H]21 | - | 0 | 0 | - | - | -
O=C(NCCNC1CCCCC1)c1ccco1 | 0 | 0 | 0 | 0 | 0 | 0
O=C(c1ccccc1F)N1CCCC(N2CCN(Cc3ccc4c(c3)OCO4)CC2)C1 (configuration not stated) | - | 47.1 | 0 | - | - | -
Cc1nc2c(o1)C(=O)c1ccccc1C2=Nc1ccccc1 | - | 0 | 79 | - | - | 0
CC(C)NC(=O)Nc1ccc2c(c1)C(=O)N([C@H](C)CO)C[C@@H](C)[C@H](CN(C)C(=O)Nc1ccc(C(F)(F)F)cc1)OCCCC[C@H](C)O2 | - | 0 | 74.7[16.7 µM] | - | - | -
